Dynein cargo inh – dynein cargo transport inhibition | 3617.4 mouse cells, GR-EGFP nuclear translocation imaging; test concentration mostly 20 µM; stimulated with dexamethasone, 1 µM; stronger effect = lower value | z-score, hits read low | actives 0.47% (n = 220,000) | AID 1381;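 active = plate z-score of nuclear minus cytoplasmic receptor signal below a set negative limit, without overly bright fluorescence or cell loss, cut at about -3.5 in these data, passing the limit was not always enough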;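 note: z-score of nuclear minus cytoplasmic ring GR-EGFP intensity difference per well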
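Buffer or medium: tet-free medium with charcoal-stripped serum / Also added: dexamethasone agonist, 1.0 µM final, for 30 min / Timing: induction 48 h, compound 1 h, agonist 30 min / Measured by: high-content fluorescence imaging after fixation / Read-out: nuclear-to-cytoplasmic GR-EGFP distribution per well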
Lmaj promast – inhibitors of Leishmania major promastigote growth. Leishmania major promastigotes, resazurin fluorescence viability. inhibition, % at 10 µM. actives 9% (n = 200,000). AID 1063; in the data active = inhibition above about 50%;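 note: promastigotes grown with compound for 44 hours at 28 °C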
CHOP inh – blocks CHOP induction under ER stress; CHO-K1 CHOP-promoter luciferase, tunicamycin-induced, 15-18 h; inhibition, % at 10 µM; actives 3.8% (n = 220,000);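 active = compounds that reduced the stress-induced luciferase reporter signal by more than about 70% of percent inhibition, limit read from the data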;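 note: 0% = tunicamycin plus vehicle and 100% = wells without tunicamycin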
Autophagy mod – autophagy modulation, high-content screen; MEF GFP-LC3 puncta imaging; test concentration mostly 10 µM; calls only at 10 µM (by protocol); actives 0.98% (n = 190,000); AID 463193;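 active = percentage of spot-positive cells more than 3 SD above its plate mean, without a fluorescence outlier flag or 80% toxicity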;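 note: spot-positive cell cutoff set from DMSO-treated cells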
bCat nuc transl – alters nuclear translocation of beta-catenin in HeLa cells. immunofluorescence imaging. nuclear translocation activity, % at 5 µM. actives 0.3% (n = 190,000). AID 1665;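 active = nuclear translocation activity above 50% at 5 µM, with a well cell count of 50 or more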;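 note: per-cell ratio of nuclear to cytoplasmic median beta-catenin stain intensity; plate controls were DMSO negative control for no effect and GSK-3 inhibitor IX positive control for full effect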
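Test system: HeLa cells, endogenous beta-catenin; Compound: single 5 µM dose plus 0.02–20 µM confirmation series; Times: compound exposure 24 h at 37°C; Signal: fluorescence imaging of beta-catenin antibody stain plus DAPI; Read-out: % activation, nuclear-to-cytoplasmic median beta-catenin signal ratio per cell.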
MT stabilizer – microtubule stabilization, imaging screen. actives 0.83% (n = 200,000). % tubulin-high responders, % at 10 µM. HeLa tubulin immunostaining HCS, 24 h; share of cells brighter than vehicle mean+2SD;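 active = plate Z-score above 3 for both tubulin-high and condensed-nucleus cell shares, with cell loss under 80%, at 10 µM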;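 note: anti alpha tubulin signal scored within the nucleus-defined area of each cell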
The depositor's hits bear a star; i = inactive; · = no result shown; + = active, no number. The list is not random: actives were taken first. Their share in the collection is about 12%.

SMILES	Dynein cargo inh	Lmaj promast	CHOP inh	Autophagy mod	bCat nuc transl	MT stabilizer
O=S1(=O)CCN(Cc2ccc(Cl)c(C(F)(F)F)c2)CC1	-0.7	2	40	i	0	6
S=c1nc(-c2csc3c2CCCC3)[nH][nH]1	-0.099	13	-10	i	-1	7
COc1cc2[nH]c(=S)nc(NC3CCCC3)c2cc1OC	-0.13	5	-38	i	-2	3
COc1ccc(S(=O)(=O)N2CCCCC2)cc1NC(=O)CSc1ncnc2ccccc12	-0.41	4	3	i	1	4
COc1ccccc1N1CCN(C(=O)Cn2nc3n(C)c4ccccc4n3c(=O)c2=O)CC1	0.58	-5	-8	i	0	3
CCCn1c(NC(=O)C2CCN(S(=O)(=O)c3cccs3)CC2)nc2ccccc21	1.6	97*	·	i	0	3
CCOC(=O)N1CCN(CCC(=O)Nc2cccc(Br)c2)CC1	0.46	89*	20	i	-1	5
CC1=NNC(=O)/C1=C\c1cn(-c2ccccc2)nc1-c1ccc(Cl)cc1	0.44	101*	108*	+	1	79
CCOC(=O)C(=O)N(CC)C1CCS(=O)(=O)C1 (stereo not given)	1.7	·	-2	·	-1	·
O=C(Cc1ccccc1)NCCc1ccc(Cl)cc1Cl	-0.8	54*	30	i	2	2
CN(CC(=O)OCC(=O)c1c(N)n(C)c(=O)n(C)c1=O)S(=O)(=O)c1ccc(Cl)cc1	-0.34	-3	6	i	0	2
Cc1cc(Cl)ccc1Oc1ccc(C(N)=O)cc1[N+](=O)[O-]	-0.25	47	81*	i	-3	4
Cc1csc(NC(=O)c2cc3c(C)nn(Cc4ccccc4Cl)c3s2)n1	2.2	96*	28	i	-1	2
CCOC(=O)c1sc(NC(=O)Nc2ccccc2Cl)cc1C	-0.62	80*	80*	i	1	2
Cc1cc(NN)nc2ccc(Cl)cc12	0.33	-2	16	i	-3	2
Clc1ccc2nc(SCc3nnc(-c4ccccc4)o3)[nH]c2c1	1.7	10	29	i	-2	2
Cc1[nH]c2ccc3ncccc3c2c1C	1.1	56*	24	i	2	4
CCOC(=O)c1cc(-c2ccccc2)sc1NC(=O)C(C)OC(=O)c1cccnc1Cl (stereo not given)	-0.45	0	11	i	-2	4
COc1ccc(C(O)P(=O)(OC2CCCCC2)c2ccc(N(C)C)cc2)cc1OC (stereo not given)	3.1	6	-12	i	-2	4
CC(C)CC(=O)NC(=S)NNC(=O)c1ccc(NC(=O)C2CCCCC2)cc1	0.97	1	72*	i	4	2
O=[N+]([O-])c1ccc(Sc2cccc3cccnc23)c([N+](=O)[O-])c1	1.5	96*	15	+	1	2
CC(=O)c1c(C)oc2ccc(O)c(CN3CCOCC3)c12	-1.1	33	14	i	·	4
CC(=O)c1ccc(NC(=O)C2C3C=CC(C3=C(c3ccccc3)c3ccccc3)C2C(=O)O)cc1 (stereo not given)	0.18	52*	-2	i	-2	2
COc1cc(CN2CCC(C(=O)N3CCN(c4ccccc4F)CC3)CC2)ccc1O	-0.43	63*	10	i	0	5
Cc1cccc(Nc2nc(N)c([N+](=O)[O-])c(NCc3ccco3)n2)c1	-0.52	28	96*	i	-5	4
SMILES	Dynein cargo inh	Lmaj promast	CHOP inh	Autophagy mod	bCat nuc transl	MT stabilizer
CCCCNC(=O)CSc1nnc(NC(C)=O)s1	1.1	-10	-3	i	1	2
NS(=O)(=O)c1ccc(NC(=O)COC(=O)c2ccc([N+](=O)[O-])s2)cc1	-0.33	·	-5	·	0	·
COCCNC(=O)/C(C#N)=C/c1ccc(-c2ccc(S(=O)(=O)N3CCOCC3)cc2)o1	2.6	78*	39	i	·	5
CC(C)c1nc2oc3c(N(C)CCO)ncnc3c2c2c1CCC2	-0.68	·	9	·	-1	·
N=C(N)c1ccc(OCCCCCOc2ccc(C(=N)N)cc2)cc1 (tested in a mixture with another compound)	·	·	33	·	·	·
CC(C)NC(=O)CN1CCN(C(=O)CCl)CC1	-0.78	-7	-8	i	-2	3
O=C(c1ccc(Cl)cc1Cl)c1ncc(C(F)(F)F)cc1Cl	-0.46	-7	68	i	0	2
COC(=O)c1c(NC(=O)COC(=O)c2ccc(C)s2)sc2c1CCCCC2	-0.12	-4	72*	i	4	2
Cc1n[nH]c(C)c1N1C(=O)c2cccc3c(Br)ccc(c23)C1=O	-0.4	6	8	i	2	3
CCOc1ccc(Cn2nnc(C(=O)Nc3cc(C)cc(C)c3)c2N)cc1	0.73	-2	75*	·	-1	2
Cc1nc2c3c(sc2c(=O)[nH]1)NC(=O)CC3c1ccccc1Cl (stereo not given)	2.4	·	-11	·	0	·
Cc1nc([N+](=O)[O-])c(N2CCN(Cc3ccccc3)CC2)n1Cc1ccccc1	0.27	27	-13	i	·	3
CN(Cc1ccccc1)C(=O)Cn1c(=O)oc2cc(S(=O)(=O)N3CCCC3)ccc21	-0.33	100*	11	i	-6	3
NC(N)=N/N=C/c1cccc(Cl)c1Cl	-0.44	100*	7	i	-3	3
Cc1ccsc1/C=N/NC(=O)CC(=O)NCC(C)C	-0.43	-9	5	i	3	1
Cc1ccc(CN2C(=O)c3ccccc3NC23CCN(Cc2ccccc2)CC3)cc1	0.76	96*	18	+	2	3
CN1CCN(C2=C(Cl)C(=O)N(c3cccc(Cl)c3)C2=O)CC1	-0.78	0	4	i	-4	1
COc1ccccc1NC(=O)COC(=O)c1ccc([N+](=O)[O-])s1	-0.31	9	20	i	2	3
Cc1cccc(N2CCN(C(=O)c3ccc(Cl)c(S(=O)(=O)NCc4ccco4)c3)CC2)c1C	2.4	42	·	i	1	42*
CCOc1cc(CNc2ccc(N(C)C)cc2)cc(Br)c1OCC(=O)NC(C)(C)C	-0.88	101*	95*	i	7	2
CCCCN(CC)C(=S)Nc1ccc2nc(N3CCN(C)CC3)cc(C)c2c1	-0.25	53*	-12	i	0	5
COc1ccc(-c2cnc(NCc3cc4c(cc3[N+](=O)[O-])OCO4)n2C)cc1	0.35	98*	-10	i	-1	1

Screening results as filed in PubChem.
